Measured values from the array DNA melting data of Ke et al. (doi:10.1101/2024.01.08.574731).

Tests used:
[1] = folding enthalpy; higher = less favourable; fluorescence melt of hairpins on a sequencing array, two-state fit; conditions: sodium 0.088 M
Summary of the method: (§1)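 Bootstrapped two-state fits yielded melting temperature and folding enthalpy for library hairpins. Cy3 fluorescence, with annealed Cy3 and quencher oligos, was imaged on a sequenced MiSeq flow cell in 50 mM Na-HEPES pH 8.0, 25 mM NaCl in 2.5 °C steps up to 60 °C, and normalised to pre-quench Cy3 and to control constructs. Four replicates were combined by inverse variance, and fitted temperatures were raised by 9.35 °C to match UV melts.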

[2] = melting temperature; fluorescence melt of hairpins on a sequencing array, two-state fit, raised by 9.35 °C to match UV melts; conditions: sodium 0.088 M
Summary of the method: as §1

Sequence	folding enthalpy [1] [kcal/mol]	Tm [2] [°C]
CGCACGGAAACGTGGGCG ((((((....)))..)))	-12.8	56.3
CGCACGGAAACGTTCGCG ((((((....)))..)))	-22.7	41.1
CGCACGGAAACGTTTGCG ((((((....)))..)))	-29.5	44.1
CGCAGACGGAAACGTGCG (((..(((....))))))	-22.6	49.3
CGCATCCGGAAACGGGCG (((..(((....))))))	-26.7	46.9
CGCATCGGAAACGAGGCG (((.(((....))).)))	-44.1	61.4
CGCATTCGGAAACGAGCG (((..(((....))))))	-25.9	36.9
CGCCCGGAAACGGAAGCG ((((((....)))..)))	-30.8	49.3
CGCCCGGAAACGGGTGCG ((((((....)))..)))	-10.7	57.5
CGCCCGGAAACGGTAGCG ((((((....)))..)))	-30.4	50.9
CGCCCGGAAACGGTCGCG ((((((....)))..)))	-21.2	50.1
CGCCCTCGGAAACGAGCG (((..(((....))))))	-12.2	34.5
CGCCGCGGAAACGCGCG (((.(((....))))))	-16.6	66.6
CGCCGTCGGAAACGAGCG (((..(((....))))))	-28.4	50.3
CGCGCGGAAACGCATGCG ((((((....)))..)))	-32.8	52.9
CGCGCGGAAACGCCAGCG ((((((....)))..)))	-23	53.9
CGCGCGGAAACGCCCGCG ((((((....)))..)))	-29.7	54.7
CGCGCGGAAACGCTCGCG ((((((....)))..)))	-23.4	52.5
CGCGCGGAAACGCTGGCG ((((((....)))..)))	-29.6	53.7
CGCGGAACGATCCGCG ((((((....))))))	-31.8	67.6
CGCGGAACGTCCGCG ((((((...))))))	-39.5	60.5
CGCGGAAGCCTCCGCG ((((((....))))))	-31.3	68.6
CGCGGAAGGTCCGCG ((((((...))))))	-27.1	69.2

Sequence	folding enthalpy [1] [kcal/mol]	Tm [2] [°C]
CGCGGAATTCTCCGCG ((((((....))))))	-32	69.3
CGCGGACAAATCCGCG ((((((....))))))	-40.8	60.9
CGCGGACAGCTCCGCG ((((((....))))))	-30.1	68.2
CGCGGACAGTTCCGCG ((((((....))))))	-40.7	66.6
CGCGGACCACTCCGCG ((((((....))))))	-32.7	64
CGCGGACCATTCCGCG ((((((....))))))	-37.3	65.3
CGCGGACCGATCCGCG ((((((....))))))	-36.5	68.5
CGCGGACGACTCCGCG ((((((....))))))	-40.8	63.5
CGCGGACGCCTCCGCG ((((((....))))))	-32	68.8
CGCGGACTTCTCCGCG ((((((....))))))	-35.6	65.9
CGCGGAGCGATCCGCG ((((((....))))))	-23.5	62.2
CGCGTGCGGAAACGCGCG (((..(((....))))))	-12.4	66.1
CGCTACGGAAACGTGCG (((.(((....))))))	-33.2	53.3
CGCTACGGAAACGTGGCG (((.(((....))).)))	-40.1	59.5
CGCTACGGAAACGTTGCG (((.(((....))).)))	-38.7	56.3
CGCTAGAAATAGCG (((((....)))))	-24.9	51.8
CGCTCGGAAACGAAAGCG ((((((....)))..)))	-27.8	47.2
CGCTCGGAAACGAAGGCG ((((((....)))..)))	-29.6	44.7
CGCTCGGAAACGACCGCG ((((((....)))..)))	-21.6	38.6
CGCTCGGAAACGACGGCG ((((((....)))..)))	-22.7	46.6
CGCTCGGAAACGAGGGCG ((((((....)))..)))	-12.4	51.7
CGCTCGGAAACGATCGCG ((((((....)))..)))	-24.2	40.2
CGCTCTCGGAAACGAGCG (((..(((....))))))	-17.5	46

Sequence	folding enthalpy [1] [kcal/mol]	Tm [2] [°C]
CGCTGCGGAAACGCGCG (((.(((....))))))	-27.1	60.8
CGCTGCGGAAACGCTGCG (((.(((....))).)))	-30.7	69.2
CGCTTGAAAAAGCG (((((....)))))	-23.3	58.2
CGCTTGCGGAAACGCGCG (((..(((....))))))	-10.8	51.3
CGGAAACGGAAACGTCCG (((..(((....))))))	-22.9	41.1
CGGAAGAAATTCCG (((((....)))))	-25.1	46.4
CGGACGGAAACGTCACCG ((((((....)))..)))	-11.6	34.4
CGGACGGAAACGTGCCG ((((((....))).)))	-18.7	48.4
CGGACGGAAACGTGGCCG ((((((....)))..)))	-25.7	44.1
CGGAGGCGGAAACGCCCG (((..(((....))))))	-11.7	54.7
CGGATCGGAAACGACCG (((.(((....))))))	-28.2	49.8
CGGCACGGAAACGTCCG (((.(((....))))))	-21.8	47.9
CGGCATCGGAAACGACCG (((..(((....))))))	-16.6	34.4
CGGCCCCGGAAACGGCCG (((..(((....))))))	-31.9	54.4
CGGCCCGGAAACGGACCG (((.(((....))).)))	-37.7	57.6
CGGCCGGAAACGGAACCG ((((((....)))..)))	-26.2	46
CGGCCGGAAACGGACCG ((((((....))).)))	-25	54.6
CGGCCGGAAACGGCACCG ((((((....)))..)))	-8.06	34.5
CGGCCGGAAACGGCGCCG ((((((....)))..)))	-8.21	39.2
CGGCCGGAAACGGTGCCG ((((((....)))..)))	-35.8	51.9
CGGCGCGGAAACGCCCG (((.(((....))))))	-16.7	56.5
CGGCGTCGGAAACGACCG (((..(((....))))))	-13.8	47.4
CGGCTCGGAAACGATCCG (((.(((....))).)))	-44.5	49.2

Sequence	folding enthalpy [1] [kcal/mol]	Tm [2] [°C]
CGGGACCGGAAACGGCCG (((..(((....))))))	-16.1	48.5
CGGGATCGGAAACGACCG (((..(((....))))))	-22.6	40
CGGGCCCGGAAACGGCCG (((..(((....))))))	-13.3	50.3
CGGGCGGAAACGCAACCG ((((((....)))..)))	-23.9	49.7
CGGGCGGAAACGCACCG ((((((....))).)))	-16.9	60.4
CGGGCGGAAACGCGTCCG ((((((....)))..)))	-23.9	53
CGGGTGAAAACCCG (((((....)))))	-28.9	68.6
CGGTACGGAAACGTCCCG (((.(((....))).)))	-25	46.6
CGGTACGGAAACGTCCG (((.(((....))))))	-20.9	47.7
CGGTACGGAAACGTGCCG (((.(((....))).)))	-37.5	59.8
CGGTCGGAAACGACTCCG ((((((....)))..)))	-13.3	33.9
CGGTCGGAAACGATACCG ((((((....)))..)))	-26.9	41.2
CGGTCTCGGAAACGACCG (((..(((....))))))	-30	46.7
CGGTTCGGAAACGAGCCG (((.(((....))).)))	-50.5	58.6
CGGTTGAAAAACCG (((((....)))))	-29.6	56.2
CGTACCGGAAACGGAACG (((.(((....))).)))	-30.7	50.7
CGTACGAAAGTACG (((((....)))))	-26.7	68.9
CGTACGGAAACGTTAACG ((((((....)))..)))	-16.7	37.3
CGTAGCGGAAACGCACG (((.(((....))))))	-22.2	53.1
CGTATGCGGAAACGCACG (((..(((....))))))	-9.53	40.7
CGTCACGGAAACGTACG (((.(((....))))))	-22.8	40
CGTCAGAAATGACG (((((....)))))	-24.5	51.6
CGTCCCCGGAAACGGACG (((..(((....))))))	-21.1	42.2
